# Experimental data published in publication PMC3204933 (Free radical biology & medicine, 2011).
# Entries after “also recorded” stand apart in the source; their conditions may differ. Where no end group is shown, it is not given here.
# B1: Nox2ds (peptide)
# peptide: CSTRVRRQL-NH2
# B2: unlabeled Nox4 B-loop peptide (amino acids 77 – 106) (peptide, UniProt Q9NPH5-1 77-106, looked up)
# peptide: RTLLAYLRGSQKVPSRRTRRLLDKSRTFHI
# What was measured:
# [1] = target: T1, Nox2 oxidase (COS-Nox2 cell lysate) (Homo sapiens, UniProt P14598); experiment: SOD-inhibitable cytochrome c assay, COS-Nox2 cell-free system; type: biochemical; settings: for decrease of O2^•− production: L-NAME 100 μM, rotenone 50 μM, febuxostat 100 nM, n = 3
# T1 sequence (P14598 1-390): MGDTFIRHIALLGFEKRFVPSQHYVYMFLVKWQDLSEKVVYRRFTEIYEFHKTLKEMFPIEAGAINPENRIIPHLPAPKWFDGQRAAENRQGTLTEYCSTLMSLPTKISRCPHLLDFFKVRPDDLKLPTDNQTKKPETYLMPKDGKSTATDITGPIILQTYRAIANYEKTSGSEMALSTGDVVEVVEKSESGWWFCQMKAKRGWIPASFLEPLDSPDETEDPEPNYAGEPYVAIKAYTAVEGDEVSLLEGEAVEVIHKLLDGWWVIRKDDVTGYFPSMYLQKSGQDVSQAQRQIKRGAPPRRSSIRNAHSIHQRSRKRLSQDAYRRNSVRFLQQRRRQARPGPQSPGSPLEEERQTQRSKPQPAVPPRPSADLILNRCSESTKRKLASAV
# [2] = system: Nox1/NOXO1/NOXA1 (HEK-Nox1 cell-free system); experiment: Cytochrome c assay, HEK-Nox1 cell-free system; type: biochemical, human; settings: 10 μM Nox2ds preincubated with NOXO1; LiDS 130 μM
# Outline: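 […] cells were separately transfected with Nox1, NOXO1 or NOXA1. Lysates were spun at 160000 × g for 60 min at 4 °C to give Nox1 membranes and NOXO1 and NOXA1 cytosols. NOXO1 was preincubated with vehicle or 10 μM peptide for 10 min, then Nox1 membrane and NOXA1 added in turn. LiDS (130 μM) was followed by 180 μM NADPH. Output was the initial linear rate of SOD-inhibitable cytochrome c reduction, nmol/min/10^7 cell equivalents.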
# [3] = system: Nox4 DH domain (GST-fused); experiment: Fluorescence polarization competition with FITC-Nox4 B-loop; type: binding; settings: for competition with Nox4 B-loop for Nox4 DH domain: fluorescence polarization
# [4] = system: xanthine oxidase; settings: ref [41], [47]; cited from earlier work
# [5] = system: NADH dehydrogenase (mitochondrial complex I); settings: ref [41], [47]; cited from earlier work
# [6] = system: Nox4 (COS-Nox4 cells); settings: DPI 5 μM; untreated COS-Nox4 4818±19, COS-22 2577±6.5
# [7] = system: nitric oxide synthase (NOS); settings: ref [41], [47]; cited from earlier work
# [8] = system: Nox4 (COS-Nox4 cells); experiment: cells; settings: Homo sapiens, read-out: inhibition of Nox4-dependent activity
# [9] = system: SH3 domains of p47^phox; settings: ref [41], [42]; cited from earlier work
# [10] = system: Nox1 oxidase (COS-Nox1/NOXO1/NOXA1 cells); experiment: L-012 chemiluminescence, intact COS-Nox1/NOXO1/NOXA1 cells; type: cell-based, human; settings: n = 3; for L-012 chemiluminescence: untreated 52977±1921
# [11] = system: COS-22 cells; experiment: L-012 chemiluminescence, intact COS-22 cells; type: cell-based; settings: n = 3, untreated 8734±158
# [12] = system: xanthine oxidase; experiment: Xanthine/xanthine oxidase O2^•− generating system, EPR; type: biochemical
# [13] = system: HEK 298 cells; experiment: L-012 chemiluminescence, non-transfected HEK 298 cells; type: cell-based; settings: PMA 1 μM; n = 4; unstimulated 755±65.3
# [14] = system: HEK-Nox1/NOXO1/NOXA1 cells; experiment: L-012 chemiluminescence, intact HEK-Nox1/NOXO1/NOXA1 cells; type: cell-based, human; settings: PMA 1 μM
# [15] = target: T2, Nox4 dehydrogenase domain (amino acids 304 – 578) recombinant protein fused to GST (human, UniProt Q9NPH5 304-578); experiment: fluorescence polarisation
# T2 sequence (looked up): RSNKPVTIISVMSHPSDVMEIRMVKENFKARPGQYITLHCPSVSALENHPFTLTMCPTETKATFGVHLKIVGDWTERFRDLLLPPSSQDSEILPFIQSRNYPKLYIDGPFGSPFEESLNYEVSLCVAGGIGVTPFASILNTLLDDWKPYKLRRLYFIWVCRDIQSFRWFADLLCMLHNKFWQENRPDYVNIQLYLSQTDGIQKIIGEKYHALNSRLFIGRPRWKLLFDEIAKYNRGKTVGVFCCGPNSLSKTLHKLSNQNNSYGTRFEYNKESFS
molecule,measurement,setting,value
"CCCCCCCCCCCCOS(=O)(=O)[O-].[Li+] [LiDS, lithium dodecyl sulfate]",O2^•− production,"[1]; LiDS 130 μM, NADPH 180 μM, vehicle 0.40±0.1, p < 0.05",1.33±0.1 nmol O2^•−/min/10^7 COS-Nox2 lysate-cell equivalents
same,effect on O2^•− production in HEK-Nox1 cell-free system,[2],significantly increased O2^•− production
Nox4 B-loop: unlabeled Nox4 B-loop peptide (amino acids 77 – 106) (RTLLAYLRGSQKVPSRRTRRLLDKSRTFHI),competition with Nox4 B-loop for Nox4 DH domain,[3],"effectively competed off the FITC-Nox4 B-loop in the low micromolar range; also recorded: quite effectively, in the low micromolar range"
"COC(=O)[C@@H](N)CCCNC(N)=N[N+](=O)[O-] [L-NAME, Nω-Nitro-L-arginine methyl ester]",decrease of O2^•− production,[1],did not decrease O2^•− production significantly
"c1ccc2c(c1)[I+]c1ccccc1-2 [DPI, diphenyleneiodonium chloride]",inhibition,[4],"inhibits a multitude of flavin-containing enzymes including nitric oxide synthase (NOS), xanthine oxidase"
same,inhibition,[5],"inhibits a multitude of flavin-containing enzymes including nitric oxide synthase (NOS), xanthine oxidase, and NADH dehydrogenase (mitochondrial complex I)"
same,"H2O2-generating activity, Amplex Red fluorescence",[6],2977±227 RFU
same,inhibition,[7],inhibits a multitude of flavin-containing enzymes including nitric oxide synthase (NOS)
same,inhibition at 5 µM,[8],82%
PR-39,SH3 binding and association of p47^phox with Nox2,[9],"binds to the SH3 domains of p47^phox, was shown to prevent association of p47^phox with Nox2"
"Cc1nc(-c2ccc(OCC(C)C)c(C#N)c2)sc1C(=O)O [febuxostat, Febuxostat]",decrease of O2^•− production,[1],did not decrease O2^•− production significantly
C=C(C)[C@H]1Cc2c(ccc3c2O[C@@H]2COc4cc(OC)c(OC)cc4[C@@H]2C3=O)O1 [rotenone],decrease of O2^•− production,[1],did not decrease O2^•− production significantly
superoxide dismutase [SOD],effect on chemiluminescent signal / O2^•−,"[10]; SOD 150 U/ml, PMA 1 μM",abolished the chemiluminescent signal
same,L-012 chemiluminescence,[10]; SOD 150 U/ml,177±9 RLUs
same,L-012 chemiluminescence,[11]; SOD 150 U/ml,108±16 RLUs
same,radical intensity,"[12]; XO + X in presence of 100 U/ml SOD, 6 experiments",15.7±0.3%
"CCCCCCCCCCCCCC(=O)O[C@@H]1[C@@H](C)[C@@]2(O)[C@@H](C=C(CO)C[C@]3(O)C(=O)C(C)=C[C@@H]23)[C@@H]2C(C)(C)[C@]12OC(C)=O [PMA, phorbol myristate acetate]",L-012 chemiluminescence,[13],912±40.5 RLUs
same,L-012 chemiluminescence,[10]; PMA 1 μM,56537±2741 RLUs
same,effect on chemiluminescent signal / O2^•−,"[10]; SOD 150 U/ml, PMA 1 μM",did not stimulate O2^•−
same,stimulation of O2^•−,"[14]; n = 4, p < 0.05",significantly stimulated O2^•−
same,L-012 chemiluminescence,"[14]; n = 4, unstimulated 8560±337, p < 0.05",12946±199 RLUs
same,L-012 chemiluminescence,[11]; PMA 1 μM,5903±541 RLUs
[NH3]-C-L-R-V-T-R-Q-S-R-[CONH2] [scrmb Nox2ds],inhibition of O2^•− production,"[1]; 0.1–10 μM, 5 min preincubation, LiDS 130 μM, NADPH 180 μM, 7–16 experiments",did not inhibit Nox2-oxidase
same,CM^• radical intensity,"[12]; 10 μM peptide + X/XO, 10 min, XO/X control 100±2.4, mean ± SEM of 6 experiments",92.4±1.8%
same,effect on XO-generated O2^•−,"[12]; 10 μM, 10 min preincubation",did not alter XO-generated O2^•−
same,competition with Nox4 B-loop,[3]; at concentrations below 0.1 mM,not effective
same,competition with Nox4 B-loop for Nox4 DH domain,[3],equal and poor competition with the Nox4 B-loop for binding to the Nox4 DH domain (millimolar concentrations)
B1,LogEC50,[15],5.5 nM
B2,LogEC50,[15],3 nM
